Screening results from PubChem.
This is a sample that favours compounds with a hit; in the whole collection about 1.4% have one here.
Furin inh = human furin inhibition. P09958. purified furin, fluorogenic substrate cleavage. inhibition, % at 20 µM or 30 µM. 220,000 tested, 0.061% active; in the data active = inhibition above about 25%
m-calpain inh = calpain II (pig) inhibition; purified calpain II, fluorogenic peptide substrate, 30 min; inhibition, % at 16 µM; 220,000 tested, 0.37% active;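 active = inhibition above about 50%, limit read from the data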
FXIa inh 1536 = inhibitors of human coagulation factor XIa. AID 798. 220,000 tested, 0.14% active. inhibition, % at 5 µM. purified FXIa, Boc-Glu-Ala-Arg-AMC fluorogenic substrate;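 active = inhibition of at least 40%; inactive = inhibition below 40%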;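 also: fluorescence of freed AMC excited at 355 nm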
FXIIa inh = blocks human coagulation factor XIIa protease activity; inhibition, % at 5 µM; AID 800; purified FXIIa, Boc-QGR-AMC fluorogenic substrate, 2 h; P00748; 220,000 tested, 0.3% active; in the data active = inhibition above about 40%
KLK5 inh = blocks human kallikrein 5 protease activity; Q9Y337; inhibition, % at 5 µM; AID 873; 210,000 tested, 0.59% active; recombinant hK5, fluorogenic AMC substrate cleavage;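 active = inhibition of 40% or more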
Target sequence (Q9Y337 67-293 limits assumed): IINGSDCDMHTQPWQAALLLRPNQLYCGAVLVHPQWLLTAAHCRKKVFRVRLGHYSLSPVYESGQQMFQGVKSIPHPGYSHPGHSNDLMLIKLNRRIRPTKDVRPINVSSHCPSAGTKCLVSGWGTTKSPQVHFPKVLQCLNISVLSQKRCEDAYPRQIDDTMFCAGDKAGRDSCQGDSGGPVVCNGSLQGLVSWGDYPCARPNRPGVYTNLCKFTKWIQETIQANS
Thrombin inh = thrombin (human) inhibition; P00734; alpha-thrombin, Boc-VPR-AMC fluorogenic substrate cleavage; inhibition, % at 5 µM; 220,000 tested, 0.26% active;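 active = inhibition at or above 40%; inactive = inhibition below 40%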
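Material: Human alpha-thrombin protein | Buffer or medium: pH 7.5 Tris-saline with Tween 20 | Reagent: Boc-VPR-AMC substrate, 15 µM final | Schedule: Reaction at ambient temperature | Detection: AMC fluorescence at 355 nm excitation and 460 nm emission | Evaluation: Percent inhibition scaled between no-compound controls and no-enzyme blanks | Controls: no-compound enzyme wells and no-enzyme blanks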
Of the large screens only hits and unclear results are named; the others gave an inactive call.

COc1ccc(OC)c(-c2c(C#N)c(N)nc3c2c(=O)nc2sccn23)c1	none
C=C(C)C(=O)Nc1cccnc1Oc1ccc(F)cc1F	none
O=C(COC(=O)CC1CC2CCC1C2)Nc1ccc(F)cc1 (stereo not given)	none (no result: FXIIa inh)
CCC(C)NC(=O)C1CCCN1S(=O)(=O)c1ccc(Cl)cc1 (stereo not given)	none
COc1ccc(C(OC(=O)c2ccco2)C(=O)NC2CCCCC2)cc1OC (stereo not given)	KLK5 inh 83
Cc1ccc(S(=O)(=O)NN2C(=O)/C(=C/c3cccn3C)SC2=S)cc1	KLK5 inh 41
Fc1ccccc1COc1ccc(Br)cc1CNCc1ccncc1	m-calpain inh 57
COc1cc(OC)cc(-c2n[nH]c(=S)n2-c2ccc3c(c2)OCCO3)c1	Thrombin inh 41 (no result: FXIIa inh)
C=CCS/C(N)=N\N=C\c1c(O)ccc2ccccc12	none
Cc1ccc(C(C)C)c(OCc2nn(CC(=O)c3ccc(Cl)cc3)c3[n+]2CCCCC3)c1	none
COc1ccc(C)cc1NC(=O)C1CCN(S(=O)(=O)c2cccc3cccnc23)CC1	none
COC(=O)NCN1C(=O)C2C3C=CC(C3)C2C1=O (stereo not given)	none
N#Cc1c(-c2ccc(Cl)cc2)c2c([nH]c1=O)-c1ccccc1OC2	none
Cc1cc(C)c(C#N)c(SCC(=O)c2ccccc2)n1	none
CCN(CC)CCCN(Cc1cc2cc3c(cc2[nH]c1=O)OCO3)C(=S)Nc1ccccc1OC	KLK5 inh 52, Thrombin inh 45
CC(=O)NC1CSCC1OC(C)=O (stereo not given)	KLK5 inh 67.1
COc1ccc(N2C(=O)C(Cl)=C(N3CCCC3)C2=O)cc1	none
Cc1ccc(C(OC(=O)c2ccco2)C(=O)NC2CCCCC2)cc1 (stereo not given)	none
Cn1c2c(c3ccccc31)CCSC2=O	FXIIa inh 71
COC(/C=C/Nc1ccc(Br)cc1)=C(C#N)C#N	KLK5 inh 49
Cc1ccc(CCNC(=O)C2CCC(=O)N2Cc2cccnc2)cc1 (stereo not given)	KLK5 inh 47
O=C(c1ccco1)N1CCN(C2CC(=O)N(c3ccc4c(c3)OCO4)C2=O)CC1 (stereo not given)	Furin inh 31
O=C(CNC(=S)N(Cc1ccccc1)Cc1ccccc1F)NCc1ccccc1	m-calpain inh 54
CN1CCN(NC(=S)Nc2ccc(Oc3ccccc3)cc2)CC1	none
CC(=O)c1ccc(-c2ccc(C(=O)N3CCN(c4ccc(F)cc4)CC3)o2)cc1	m-calpain inh 68
C=CCNCC(O)COc1ccc(C(C)=O)cc1OC (stereo not given)	none
CCOC(=O)C(C(=O)OCC)C(C)(C)/C(C)=N\Nc1ccc([N+](=O)[O-])cc1[N+](=O)[O-]	none
COCCCNC(=O)C1CCC(CNS(=O)(=O)c2ccc(C)cc2)CC1 (stereo not given)	none
COc1ccc(Cl)cc1S(=O)(=O)N1CCN(c2ccc(F)cc2)CC1	none
CCOC(=O)C(C)/C(C)=N\Nc1ccc([N+](=O)[O-])cc1[N+](=O)[O-] (stereo not given)	m-calpain inh 51.7 (no result: KLK5 inh)
CCOC(=O)c1oc2ccccc2c1NC(=O)CN1CCOCC1	none
FC(F)(F)c1cccc(N2CCN(C(=S)NC3CCCCC3)CC2)c1	none
COc1ccccc1-n1nnnc1SCc1cc2c(cc1Br)OCO2	m-calpain inh 50
S=C(c1ccc(N2CCCC2)cc1)N1CCCCC1	m-calpain inh 64
CCC(=O)n1nc(-c2ccc(Cl)cc2)nc1NCc1ccccc1	Thrombin inh 70.5
Cc1cc(C(=O)OCC(=O)N2CC(=O)Nc3ccccc32)c(C)n1-c1ccccc1	KLK5 inh 60.1
CNC(=O)COC(=O)c1cc2c(C)nn(-c3ccc(F)cc3)c2s1	none
CN(C)CCNC(=O)CNC(=S)N(Cc1ccccc1)Cc1ccccc1F	none
COc1ccc(C(=O)NC(=S)N2CCCCC2)cc1	KLK5 inh 43.6
O=c1oc(-c2ccc(Br)o2)nc2ccccc12	FXIIa inh 46
O=C1C=C(NCc2ccc(Cl)cc2)CCC1	KLK5 inh 49.7
CCCc1cc2c(=O)c(-c3nc4ccccc4s3)c(COCC(=O)O)oc2cc1O	none
Cc1ccc(N/C=C/C(=O)C(C)(C)C)c(O)c1	none
C=CCn1c(SCc2ccccc2)nnc1-c1cccnc1	none
COc1ccc(C2CC(=O)c3cnn(-c4nc(C)cc(C)n4)c3C2)cc1 (stereo not given)	none
CCN1C(=O)c2cccc3c(S(=O)(=O)NCC4CCCO4)ccc1c23 (stereo not given)	none
CCOC(=O)C1=C(CNC(C)(C)CC(C)(C)C)NC(=O)NC1c1cccc([N+](=O)[O-])c1 (stereo not given)	m-calpain inh 61.0 (no result: Thrombin inh)
CCN(CC)c1ccc(C(=O)NNC(=O)CCl)cc1	m-calpain inh 69.4
O=[N+]([O-])c1ccc(NC(=S)NCCc2ccccc2)cc1	none
O=C(CCc1nnc(-c2ccsc2)o1)N1CCc2c(Cl)cccc2C1	none
COc1cc(C2SCC(=O)N2c2c(C)n(C)n(-c3ccccc3)c2=O)ccc1O (stereo not given)	FXIa inh 1536 42.9
COc1ccc(CC(=O)NC2CCCc3ccccc32)cc1 (stereo not given)	none
O=[N+]([O-])c1cc(C(F)(F)F)ccc1NCCCCNS(=O)(=O)c1ccc(Cl)cc1	none
Oc1ccc(-c2nccc(-c3ccc(Cl)cc3)n2)cc1	none
O=C(c1ccccc1)N1CCCC(C(=O)N2CCN(c3ccccc3)CC2)C1 (stereo not given)	none
CCCCCCOc1ccc(N2C(=O)CC(N3CCN(CCN=CC4C(=O)CC(C)(C)CC4=O)CC3)C2=O)cc1 (stereo not given)	none
O=C(COC(=O)C1CC(=O)N(Cc2ccco2)C1)c1ccc(OC(=O)c2ccco2)cc1 (stereo not given)	FXIIa inh 40.5
CCCCCCCCCCn1c2c(c(=N)c3c1CCC3)CCC2	m-calpain inh 54.3
O=C1CC(c2ccccc2)CC(O)=C1C=NCCN1CCN(C(=S)Nc2cccc(Cl)c2)CC1 (stereo not given)	KLK5 inh 44
NC(=O)CSc1nc2c(sc3ccccc32)c(=O)n1CCCC(=O)NCC1CCCO1 (stereo not given)	none
CCOC(=O)CNC(=O)c1cc(OC)cc(OC)c1	none
